Key:
Assay type in all cases: functional
Plasmodium berghei [1] = experiment: Change in mean survival time for control (average 6.2 days) versus treated mice (Mus musculus) 72 hrs after 640 mg/kg subcutaneous dose
Plasmodium berghei [2] = experiment: Change in mean survival time for control (average of 6.2 days) versus treated mice (Mus musculus) 72 hrs after 80 mg/kg subcutaneous dose
Plasmodium berghei [3] = experiment: Antimalarial activity as 60-day survivors in infected mice (Mus musculus) after single 320mg/kg subcutaneous dose 72 hr post infection
In short: (§1)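 Mice were infected with a normal drug-sensitive Plasmodium berghei strain. At 72 h postinfection each received one subcutaneous dose of compound dissolved or suspended in peanut oil, in five-mouse groups per dose. The read-out was the number of mice alive at 60 days postinfection, which were scored as cured.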

Plasmodium berghei [4] = experiment: Change in mean survival time for control (average 6.2 days) versus treated mice (Mus musculus) 72 hrs after 320 mg/kg subcutaneous dose
Mus musculus [5] = experiment: Antimalarial activity, administered as a single subcutaneous dose of 40 mg/kg, 72 hrs post infection measured as number of mice (Mus musculus) surviving at 60 days post infection; in short: as §1
Mus musculus [6] = experiment: Antimalarial activity, administered as a single subcutaneous dose of 80 mg/kg, 72 hrs post infection measured as number of mice (Mus musculus) surviving at 60 days post infection; in short: as §1
Plasmodium berghei [7] = experiment: Change in mean survival time for control (average 6.2 days) versus treated mice (Mus musculus) 72 hrs after 10 mg/kg subcutaneous dose
Mus musculus [8] = experiment: Antimalarial activity, administered as a single subcutaneous dose of 640 mg/kg, 72 hrs post infection measured as number of mice (Mus musculus) surviving at 60 days post infection; in short: as §1
Plasmodium berghei [9] = experiment: Change in mean survival time for control (average 6.2 days) versus treated mice (Mus musculus) 72 hrs after 160 mg/kg subcutaneous dose
Plasmodium berghei [10] = experiment: Change in mean survival time for control (average 6.2 days) versus treated mice (Mus musculus) 72 hrs after 5 mg/kg subcutaneous dose
Plasmodium berghei [11] = experiment: Difference in mean survival time in mice (Mus musculus) (control = 6.2 days) after single 40mg/kg subcutaneous dose 72hr post infection
Plasmodium berghei [12] = experiment: Antimalarial activity as 60-day survivors in Plasmodium berghei infected mice (Mus musculus) after single 160mg/kg subcutaneous dose 72 hr post infection; in short: as §1
Plasmodium berghei [13] = experiment: (§2) Change in mean survival time for control (average 6.2 days) versus treated mice (Mus musculus) 72 hrs after […] subcutaneous dose
Plasmodium berghei [14] = experiment: Change in mean survival time for control (average 6.2 days) versus treated mice (Mus musculus) 72 hrs after […] subcutaneous dose
Plasmodium berghei [15] = experiment: Change in mean survival time for control (average 6.2 days) versus treated mice (Mus musculus) 72 hrs after 20 mg/kg subcutaneous dose
Plasmodium berghei [16] = experiment: Change in mean survival time for control (average 6.2 days) versus treated mice (Mus musculus) after 40 mg/kg subcutaneous dose
Plasmodium berghei [17] = experiment: Change in mean survival time for control (average 6.2 days) versus treated mice (Mus musculus) after 320 mg/kg subcutaneous dose
Plasmodium berghei [18] = experiment: as §2; remark: listed apart in the source
Plasmodium berghei [19] = experiment: Change in mean survival time for control (average 6.2 days) versus treated mice (Mus musculus) after 160 mg/kg subcutaneous dose
Plasmodium berghei [20] = experiment: Antimalarial activity in primary screen
Plasmodium berghei [21] = experiment: Change in mean survival time in control (average 6.2 days) versus treated mice (Mus musculus) after 80 mg/kg subcutaneous dose
Plasmodium berghei [22] = experiment: Change in mean survival time for control (average 6.2 days) versus treated mice (Mus musculus) after 20 mg/kg subcutaneous dose
Plasmodium berghei [23] = experiment: Change in mean survival time of Plasmodium berghei infected mice (Mus musculus) after […] subcutaneous dose
Plasmodium berghei [24] = experiment: Change in mean survival time of Plasmodium berghei infected mice (Mus musculus) on 1.25 mg/kg subcutaneous dose
Plasmodium berghei [25] = experiment: Difference in mean survival time of Plasmodium berghei infected mice (Mus musculus) after 10 mg/kg subcutaneous dose
Plasmodium berghei [26] = experiment: Change in mean survival time of Plasmodium berghei infected mice (Mus musculus) after 5 mg/kg subcutaneous dose
Plasmodium berghei [27] = experiment: Antimalarial activity as 60-day survivors in infected mice (Mus musculus) after single 20 mg/kg subcutaneous dose 72hr post infection; in short: as §1

| Structure (SMILES) | No. of mice cured (Plasmodium berghei [3]) | No. of mice cured (Mus musculus [5]) | No. of mice cured (Mus musculus [6]) | No. of mice cured (Mus musculus [8]) | No. of mice cured (Plasmodium berghei [12]) | Delta MST (Plasmodium berghei [16]) [days] | Delta MST (Plasmodium berghei [17]) [days] | Delta MST (Plasmodium berghei [18]) [days] | Delta MST (Plasmodium berghei [19]) | ED30 (Plasmodium berghei [20]) [mg/kg] | Delta MST (Plasmodium berghei [21]) [days] | Delta MST (Plasmodium berghei [22]) [days] | also measured |
| --- | --- | --- | --- | --- | --- | --- | --- | --- | --- | --- | --- | --- | --- |
| CCCN(CCC)Cc1cc(Nc2ccnc3cc(Cl)ccc23)cc(-c2ccc(Cl)cc2)c1O | 4 | 1 | 3 | 3 | 2 |  |  |  |  |  |  |  | Delta MST (Plasmodium berghei [1]): 18.1 days; Delta MST (Plasmodium berghei [2]): 27.6 days; Delta MST (Plasmodium berghei [4]): 29.6 days; Delta MST (Plasmodium berghei [7]): 6.8 days; Delta MST (Plasmodium berghei [9]): 26.6 days; Delta MST (Plasmodium berghei [10]): 3.8 days; Delta MST (Plasmodium berghei [11]): 24.4 days; Delta MST (Plasmodium berghei [13]): 0.4 days; Delta MST (Plasmodium berghei [14]): 0.8 days; Delta MST (Plasmodium berghei [15]): 11.2 days |
| CCN(CC)Cc1cc(Nc2cc[n+]([O-])c3cc(Cl)ccc23)cc(-c2cc(OC)ccc2OC)c1O |  |  |  | 1 |  | 2.6 | 7.8 | 27.1 | 6 days | 2450 | 2 | 0.6 |  |
| CCN(CC)Cc1cc(Nc2cc[n+]([O-])c3cc(Cl)ccc23)cc(-c2ccc(OC)cc2)c1O | 1 |  |  | 2 |  | 7.3 | 8.2 | 15 | 7.3 | 423 | 9.1 | 3.7 | Delta MST (Plasmodium berghei [23]): -0.1 days; Delta MST (Plasmodium berghei [24]): 0.1 days; Delta MST (Plasmodium berghei [25]): 1.1 days |
| CCN(CC)Cc1cc(Nc2cc[n+]([O-])c3cc(Cl)ccc23)cc(-c2ccc(Cl)c(Cl)c2)c1O | 5 | 1 | 2 | 5 | 2 | 21.2 |  |  | 29.1 days | 36.6 | 25.7 | 12 | Delta MST (Plasmodium berghei [26]): 0.7 days; Delta MST (Plasmodium berghei [23]): -0.1 days; Delta MST (Plasmodium berghei [24]): -0.1 days; Delta MST (Plasmodium berghei [25]): 5.9 days |
| CCN(CC)Cc1cc(Nc2cc[n+]([O-])c3cc(Cl)ccc23)cc(-c2ccncc2)c1O | 2 |  |  | 3 |  | 5.7 | 12.6 | 21.9 | 10.7 days | 330 | 8.3 | 3.3 |  |
| [O-][n+]1ccc(Nc2cc(CN3CCCC3)c(O)c(-c3ccc(Cl)c(Cl)c3)c2)c2ccc(Cl)cc21 | 5 |  | 2 | 5 | 3 | 10.7 |  |  | 24.4 days |  | 25.4 | 7.9 | Delta MST (Plasmodium berghei [26]): 0.7 days; Delta MST (Plasmodium berghei [23]): -0.1 days; Delta MST (Plasmodium berghei [24]): -0.1 days; Delta MST (Plasmodium berghei [25]): 2.3 days |
| CCN(CC)Cc1cc(Nc2cc[n+]([O-])c3cc(Cl)ccc23)cc(-c2ccccn2)c1O | 1 |  |  | 1 |  | 0 | 5.1 | 9.1 | 3 days | 550 | 1 | 0.4 |  |
| CCN(CC)Cc1cc(Nc2cc[n+]([O-])c3cc(Cl)ccc23)cc(-c2ccc(C)cc2)c1O |  |  |  |  |  | 0.5 | 15.7 | 10.5 | 5.1 days |  | 4.3 |  | No. of mice cured (Plasmodium berghei [27]): 1.3 |
| CCN(CC)Cc1cc(Nc2ccnc3cc(Cl)ccc23)cc(-c2ccccc2Cl)c1O | 4 | 5 | 5 | 5 | 4 |  |  |  |  | 15.3 |  |  | Delta MST (Plasmodium berghei [4]): 41.9 days; Delta MST (Plasmodium berghei [7]): 14.7 days; Delta MST (Plasmodium berghei [9]): 41.9 days; Delta MST (Plasmodium berghei [10]): 4.7 days; Delta MST (Plasmodium berghei [13]): 0.7 days; No. of mice cured (Plasmodium berghei [27]): 2; Delta MST (Plasmodium berghei [14]): 0.3 days; Delta MST (Plasmodium berghei [15]): 17.2 days |
| CCN(CC)Cc1cc(Nc2cc[n+]([O-])c3cc(Cl)ccc23)cc(-c2ccc(OC)c(OC)c2)c1O | 3 |  |  | 2 |  | 5.4 | 12.4 | 11.1 | 11.4 | 204 | 5 | 2.4 |  |
| CCN(CC)Cc1cc(Nc2cc[n+]([O-])c3cc(Cl)ccc23)cc(-c2ccccc2C(F)(F)F)c1O | 5 |  |  | 5 | 4 | 15.5 |  |  | 24.7 days | 56.1 | 24.7 | 7.7 | Delta MST (Plasmodium berghei [26]): 0.7 days; Delta MST (Plasmodium berghei [23]): 0.1 days; Delta MST (Plasmodium berghei [24]): 0.5 days; Delta MST (Plasmodium berghei [25]): 4.1 days |
| CC(C)(C)NCc1cc(Nc2ccnc3cc(Cl)ccc23)cc(-c2ccc(Cl)c(Cl)c2)c1O | 3 | 2 | 4 | 4 | 4 |  |  |  |  |  |  |  | Delta MST (Plasmodium berghei [1]): 16.4 days; Delta MST (Plasmodium berghei [2]): 30.4 days; Delta MST (Plasmodium berghei [4]): 14.4 days; Delta MST (Plasmodium berghei [7]): 9.7 days; Delta MST (Plasmodium berghei [9]): 13.4 days; Delta MST (Plasmodium berghei [10]): 6.1 days; Delta MST (Plasmodium berghei [11]): 27.4 days; Delta MST (Plasmodium berghei [13]): 0.7 days; No. of mice cured (Plasmodium berghei [27]): 1; Delta MST (Plasmodium berghei [14]): 0.1 days; Delta MST (Plasmodium berghei [15]): 10.5 days |
| CCN(CC)Cc1cc(Nc2ccnc3cc(Cl)ccc23)cc(-c2c(F)cccc2F)c1O | 5 | 1 | 2 | 4 | 5 |  |  |  |  | 23.7 |  |  | Delta MST (Plasmodium berghei [1]): 36.8 days; Delta MST (Plasmodium berghei [2]): 24.1 days; Delta MST (Plasmodium berghei [7]): 8.3 days; Delta MST (Plasmodium berghei [10]): 7.9 days; Delta MST (Plasmodium berghei [11]): 16.9 days; Delta MST (Plasmodium berghei [13]): 0.1 days; No. of mice cured (Plasmodium berghei [27]): 1; Delta MST (Plasmodium berghei [14]): 2.7 days; Delta MST (Plasmodium berghei [15]): 12.2 days |
| CCN(CC)Cc1cc(Nc2cc[n+]([O-])c3cc(Cl)ccc23)cc(-c2ccccc2OC)c1O | 1 |  |  | 1 | 2 | 6.9 | 36.2 | 27.2 | 8.9 days | 170 | 8.7 | 0.7 |  |
| CCN(CC)Cc1cc(Nc2cc[n+]([O-])c3cc(Cl)ccc23)cc(-c2cccc3ccccc23)c1O |  |  |  | 1 |  | 0.4 | 1.6 | 12.9 | 6.4 days | 14400 | 3 | 0 |  |
| CCN(CC)Cc1cc(Nc2cc[n+]([O-])c3cc(Cl)ccc23)cc(-c2cccc(F)c2)c1O | 3 |  | 2 | 1 | 3 | 22.8 | 24.1 | 14.8 | 29.6 days | 33.7 | 22.6 | 27.2 | Delta MST (Plasmodium berghei [26]): 4.5 days; Delta MST (Plasmodium berghei [23]): 0.5 days; Delta MST (Plasmodium berghei [24]): -0.1 days |
| CN(C)Cc1cc(Nc2ccnc3cc(Cl)ccc23)cc(-c2ccc(Cl)cc2)c1O | 1 | 4 | 4 | 1 | 5 |  |  |  |  | 6.2 |  |  | Delta MST (Plasmodium berghei [1]): 18.7 days; Delta MST (Plasmodium berghei [2]): 45.4 days; Delta MST (Plasmodium berghei [4]): 14.4 days; Delta MST (Plasmodium berghei [7]): 20.4 days; Delta MST (Plasmodium berghei [10]): 14.2 days; Delta MST (Plasmodium berghei [11]): 18.8 days; Delta MST (Plasmodium berghei [13]): 1.2 days; No. of mice cured (Plasmodium berghei [27]): 3; Delta MST (Plasmodium berghei [14]): 6 days; Delta MST (Plasmodium berghei [15]): 36.8 days |

— ChEMBL document CHEMBL1123290, “Synthesis, antimalarial activity, and quantitative structure-activity relationships of tebuquine and a series of related 5-[(7-chloro-4-quinolinyl)amino]-3-[(alkylamino)methyl] [1,1'-biphenyl]-2-ols and N omega-oxides” (1986)
